Laboratory results from ChEMBL document CHEMBL5303300, “EUbOPEN Chemogenomics Library - Multiplex” (2023).
Where “and” joins values, the source holds several entries; their conditions need not be identical. Identical values can stand only once.

Tested on: HEK-293T
Experiment: Multiplex assay against HEK293T
Format: toxicity, cell-based
Conditions: human, number of replicates 2
Summary of the method: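 Live cells carried four stains from seeding: Hoechst33342, BioTracker Green Microtubule Cytoskeleton Dye, MitoTracker Red and Annexin V Alexa Fluor 680. They were imaged on a CQ1 microscope at 37°C and 5% CO2 after compound addition. Using CellPathfinder machine-learning gating, cells were split into Hoechst high-intensity objects or normal cells, normal cells into healthy, pyknosed or fragmented nuclei, and pyknosed cells into mitotic or apoptotic; tubulin, mitochondrial-mass and membrane-permeability phenotypes are per cents of healthy-nucleus cells.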

[1] = 12 h, 1 µM, compound concentration 1 uM
[2] = 12 h, 10 µM, compound concentration 10 uM
[3] = 24 h, 1 µM, compound concentration 1 uM
[4] = 24 h, 10 µM, compound concentration 10 uM
[5] = 48 h, 1 µM, compound concentration 1 uM
[6] = 48 h, 10 µM, compound concentration 10 uM

## O=C1Nc2ccc(C(=O)c3ccco3)cc2C1=Cc1cc(Cl)c(O)c(Cl)c1 [GW406108X]
[1]
  Population Apoptotic (%): 52% and 54%
  Population Fragmented Nuclei (%): 4% and 3%
  Population Healthy Nuclei (%): 83% and 81%
  Population Hoechst High Intensity Objects (%): 9%
  Population Membrane Permeable-Phenotype (%): 2% and 1%
  Population Mitochondria Different-Phenotype (%): 18% and 17%
  Population Mitotic Cells (%): 47% and 45%
  Population Normal (%): 90%
  Population Pyknosed Nuclei (%): 11% and 14%
  Population Tubulin-Different-Phenotype (%): 49% and 42%
  Total Cell Count: 695 and 619
[2]
  Population Apoptotic (%): 53% and 61%
  Population Fragmented Nuclei (%): 4% and 3%
  Population Healthy Nuclei (%): 82% and 85%
  Population Hoechst High Intensity Objects (%): 7% and 9%
  Population Membrane Permeable-Phenotype (%): 2% and 1%
  Population Mitochondria Different-Phenotype (%): 19%
  Population Mitotic Cells (%): 46% and 38%
  Population Normal (%): 92% and 90%
  Population Pyknosed Nuclei (%): 13% and 10%
  Population Tubulin-Different-Phenotype (%): 67%
  Total Cell Count: 686 and 661
[3]
  Population Apoptotic (%): 55% and 53%
  Population Fragmented Nuclei (%): 7%
  Population Healthy Nuclei (%): 85% and 82%
  Population Hoechst High Intensity Objects (%): 9%
  Population Membrane Permeable-Phenotype (%): 2% and 1%
  Population Mitochondria Different-Phenotype (%): 4% and 5%
  Population Mitotic Cells (%): 44% and 46%
  Population Normal (%): 90%
  Population Pyknosed Nuclei (%): 7% and 9%
  Population Tubulin-Different-Phenotype (%): 26% and 25%
  Total Cell Count: 1089 and 967
[4]
  Population Apoptotic (%): 46% and 59%
  Population Fragmented Nuclei (%): 7% and 6%
  Population Healthy Nuclei (%): 85% and 81%
  Population Hoechst High Intensity Objects (%): 11% and 13%
  Population Membrane Permeable-Phenotype (%): 3% and 2%
  Population Mitochondria Different-Phenotype (%): 10% and 15%
  Population Mitotic Cells (%): 53% and 40%
  Population Normal (%): 88% and 86%
  Population Pyknosed Nuclei (%): 7% and 11%
  Population Tubulin-Different-Phenotype (%): 53%
  Total Cell Count: 904 and 698
[5]
  Population Apoptotic (%): 9% and 25%
  Population Fragmented Nuclei (%): 15% and 13%
  Population Healthy Nuclei (%): 81% and 82%
  Population Hoechst High Intensity Objects (%): 10% and 11%
  Population Membrane Permeable-Phenotype (%): 5% and 2%
  Population Mitochondria Different-Phenotype (%): 0%
  Population Mitotic Cells (%): 90% and 74%
  Population Normal (%): 89% and 88%
  Population Pyknosed Nuclei (%): 2% and 3%
  Population Tubulin-Different-Phenotype (%): 13% and 12%
  Total Cell Count: 2778 and 2175
[6]
  Population Apoptotic (%): 34% and 50%
  Population Fragmented Nuclei (%): 18% and 14%
  Population Healthy Nuclei (%): 78% and 80%
  Population Hoechst High Intensity Objects (%): 15% and 20%
  Population Membrane Permeable-Phenotype (%): 4% and 1%
  Population Mitochondria Different-Phenotype (%): 1% and 3%
  Population Mitotic Cells (%): 65% and 50%
  Population Normal (%): 84% and 79%
  Population Pyknosed Nuclei (%): 3% and 5%
  Population Tubulin-Different-Phenotype (%): 22% and 30%
  Total Cell Count: 1684 and 1056

## CC(C)N1CCN(Cc2cnc(-c3cc(-c4cccc5[nH]ccc45)cc4[nH]ncc34)o2)CC1 [NEMIRALISIB]
[1]
  Population Apoptotic (%): 45% and 59%
  Population Fragmented Nuclei (%): 5% and 3%
  Population Healthy Nuclei (%): 77% and 74%
  Population Hoechst High Intensity Objects (%): 12% and 13%
  Population Membrane Permeable-Phenotype (%): 4% and 2%
  Population Mitochondria Different-Phenotype (%): 18% and 22%
  Population Mitotic Cells (%): 54% and 40%
  Population Normal (%): 87% and 86%
  Population Pyknosed Nuclei (%): 16% and 21%
  Population Tubulin-Different-Phenotype (%): 69% and 70%
  Total Cell Count: 748 and 665
[2]
  Population Apoptotic (%): 62% and 64%
  Population Fragmented Nuclei (%): 2% and 3%
  Population Healthy Nuclei (%): 87% and 84%
  Population Hoechst High Intensity Objects (%): 11% and 7%
  Population Membrane Permeable-Phenotype (%): 5% and 3%
  Population Mitochondria Different-Phenotype (%): 46% and 61%
  Population Mitotic Cells (%): 37% and 35%
  Population Normal (%): 88% and 92%
  Population Pyknosed Nuclei (%): 9% and 12%
  Population Tubulin-Different-Phenotype (%): 98%
  Total Cell Count: 425 and 404
[3]
  Population Apoptotic (%): 52% and 61%
  Population Fragmented Nuclei (%): 10% and 6%
  Population Healthy Nuclei (%): 75% and 74%
  Population Hoechst High Intensity Objects (%): 9% and 11%
  Population Membrane Permeable-Phenotype (%): 2%
  Population Mitochondria Different-Phenotype (%): 7% and 8%
  Population Mitotic Cells (%): 47% and 38%
  Population Normal (%): 90% and 88%
  Population Pyknosed Nuclei (%): 13% and 19%
  Population Tubulin-Different-Phenotype (%): 40% and 42%
  Total Cell Count: 1140 and 951
[4]
  Population Apoptotic (%): 50% and 57%
  Population Fragmented Nuclei (%): 3%
  Population Healthy Nuclei (%): 85% and 78%
  Population Hoechst High Intensity Objects (%): 18% and 14%
  Population Membrane Permeable-Phenotype (%): 3%
  Population Mitochondria Different-Phenotype (%): 39% and 57%
  Population Mitotic Cells (%): 50% and 42%
  Population Normal (%): 81% and 85%
  Population Pyknosed Nuclei (%): 11% and 17%
  Population Tubulin-Different-Phenotype (%): 94% and 96%
  Total Cell Count: 468 and 473
[5]
  Population Apoptotic (%): 21% and 33%
  Population Fragmented Nuclei (%): 17% and 10%
  Population Healthy Nuclei (%): 78% and 84%
  Population Hoechst High Intensity Objects (%): 10%
  Population Membrane Permeable-Phenotype (%): 6% and 2%
  Population Mitochondria Different-Phenotype (%): 0% and 1%
  Population Mitotic Cells (%): 78% and 66%
  Population Normal (%): 89%
  Population Pyknosed Nuclei (%): 4%
  Population Tubulin-Different-Phenotype (%): 19%
  Total Cell Count: 2776 and 2131
[6]
  Population Apoptotic (%): 51% and 60%
  Population Fragmented Nuclei (%): 8% and 7%
  Population Healthy Nuclei (%): 84% and 85%
  Population Hoechst High Intensity Objects (%): 11% and 15%
  Population Membrane Permeable-Phenotype (%): 6% and 7%
  Population Mitochondria Different-Phenotype (%): 28% and 18%
  Population Mitotic Cells (%): 48% and 40%
  Population Normal (%): 88% and 84%
  Population Pyknosed Nuclei (%): 6% and 7%
  Population Tubulin-Different-Phenotype (%): 86% and 80%
  Total Cell Count: 815 and 665

## CS(=O)(=O)c1ccc(C(=O)Nc2cccc(COc3cc(F)c(Br)cc3CN3CC[C@H](O)C3)c2)c(Cl)c1.O=CO
[1]
  Population Apoptotic (%): 58% and 54%
  Population Pyknosed Nuclei (%): 13% and 21%
  Total Cell Count: 586 and 531
[2]
  Population Apoptotic (%): 57% and 73%
  Population Mitotic Cells (%): 42%
  Population Pyknosed Nuclei (%): 11% and 17%
  Total Cell Count: 505 and 443
[3]
  Population Apoptotic (%): 53% and 54%
  Population Mitotic Cells (%): 46%
  Population Pyknosed Nuclei (%): 11% and 10%
  Total Cell Count: 800 and 910
[4]
  Population Apoptotic (%): 65% and 73%
  Population Mitotic Cells (%): 34%
  Population Pyknosed Nuclei (%): 16% and 13%
  Total Cell Count: 426 and 549
[5]
  Population Apoptotic (%): 18% and 28%
  Population Mitotic Cells (%): 81% and 71%
  Population Pyknosed Nuclei (%): 3% and 4%
  Total Cell Count: 2227 and 1546
[6]
  Population Apoptotic (%): 61% and 60%
  Population Mitotic Cells (%): 38% and 39%
  Population Pyknosed Nuclei (%): 10% and 8%
  Total Cell Count: 595 and 738
